Bioassay records deposited in PubChem BioAssay by several laboratories.
Cardiac RTF inh: cardiac RTF calcium desensitization; P19429+P45379; IANBD-labeled cardiac RTF, Ca2+ fluorescence; inhibition, % at 7.15 µM; 340,000 tested, 0.12% active;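 active = inhibition above the mean inhibition of all tested compounds plus 3 SD, cut at about 17% in these data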;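 also: assay run at fixed EC70 calcium of 1.6 mM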
CAL PDZ FP-1: blocks peptide binding to the human CAL PDZ domain | Q9HD26 | purified CAL PDZ, TMR-peptide fluorescence polarization, 1 h | inhibition, % at 24.9 µM | 300,000 tested, 0.92% active | AID 602252;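 active = mean inhibition of at least 30% with at least half of replicates also reaching 30%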;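 also: 0% = DMSO neutral control and 100% = excess unlabeled competitor peptide PRC23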
C-LANA FP: KSHV C-LANA DNA binding inhibition; MBP-C-LANA/FAM-LBS DNA binding, fluorescence polarization; inhibition, % at 9 µM; 340,000 tested, 0.078% active;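 active = highest replicate inhibition at or above 60% at 9 µM, even if other replicates fall short; inactive = all replicates below 60% inhibition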;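 also: 0% = neutral control wells and 100% = 4 µM acridine orange control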
RTF Ca sens act: increases calcium sensitivity of human cardiac regulated thin filaments; P19429+P45379; IANBD-labeled TnC RTF fluorescence at EC20 calcium; 0% EC20 calcium, 100% full calcium; activation, % at 7.2 µM; 340,000 tested, 0.24% active; AID 493008;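 active = activation above the mean over all tested compounds plus 3 SD, cut at about 30% in these data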;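 also: rise in fluorescence read as greater calcium sensitivity of cardiac thin filaments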
Keap1 Nrf2 FP: inhibitors of human Keap1-Nrf2 protein-protein interaction. 340,000 tested, 0.15% active. Keap1 Kelch-Nrf2 peptide fluorescence polarization, 1536-well. Q14145. AID 504523. inhibition, % at 9.4 µM; in the data active = inhibition above about 12%;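 also: human Keap1 Kelch domain with fluorescein labeled Nrf2 9mer peptide probe; 0% = neutral control wells and 100% = peptide positive control; higher means more block of Keap1 binding to Nrf2 peptide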
Target sequence (Q14145 whole entry, looked up, the tested form may be a part): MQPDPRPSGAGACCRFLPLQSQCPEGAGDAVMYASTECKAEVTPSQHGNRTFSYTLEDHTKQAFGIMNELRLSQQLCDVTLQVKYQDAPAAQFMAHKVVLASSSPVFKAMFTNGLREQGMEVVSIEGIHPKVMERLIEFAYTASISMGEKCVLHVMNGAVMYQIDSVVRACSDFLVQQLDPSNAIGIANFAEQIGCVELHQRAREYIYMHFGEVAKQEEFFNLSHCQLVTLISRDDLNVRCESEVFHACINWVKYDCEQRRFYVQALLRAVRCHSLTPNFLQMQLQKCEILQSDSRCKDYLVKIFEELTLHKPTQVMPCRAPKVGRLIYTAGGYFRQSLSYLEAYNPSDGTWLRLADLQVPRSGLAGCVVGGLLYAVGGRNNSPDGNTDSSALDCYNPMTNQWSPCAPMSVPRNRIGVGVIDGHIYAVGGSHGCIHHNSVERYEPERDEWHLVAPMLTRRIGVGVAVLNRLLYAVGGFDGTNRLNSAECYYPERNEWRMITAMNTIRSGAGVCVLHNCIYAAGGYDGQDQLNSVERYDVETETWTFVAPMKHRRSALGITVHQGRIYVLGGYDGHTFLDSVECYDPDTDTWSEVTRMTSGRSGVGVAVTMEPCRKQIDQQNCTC
CAL PDZ FP-2: inhibitors of human CAL PDZ peptide binding; Q9HD26; purified CAL PDZ, TMR-peptide fluorescence polarization, 1 h; inhibition, % at 20 µM; 330,000 tested, 0.02% active; AID 504414;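 active = highest replicate inhibition of at least 40%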;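 also: plate controls were DMSO neutral control wells for no effect and unlabeled competitor peptide control wells for full effect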
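Control set: unlabelled peptide and DMSO controls / Material: purified CerCALP PDZ construct / Timing: 1 h incubation at room temperature before polarization reading / Doses: 20 µM, one dose / Detection: fluorescence polarization (mP)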
An asterisk follows results filed as active; x = no result given; + = active, no number. A selection: hits, their analogues and other compounds. The true share with any hit is near 1.3%.

SMILES	Cardiac RTF inh	CAL PDZ FP-1	C-LANA FP	RTF Ca sens act	Keap1 Nrf2 FP	CAL PDZ FP-2
CCOc1ccc(NC(=O)c2ccc(N3CC4CC(C3)c3cccc(=O)n3C4)c(NC(=O)CCN3CCOCC3)c2)cc1 (centres undefined)	-18	-6	-2	-2	6	-3
CCOc1ccc(-n2ccnc(SCC(=O)Nc3ccc(CC)cc3)c2=O)cc1	-9	x	1	-14	6	-2
CN(C)S(=O)(=O)c1ccc(N2CCOCC2)c(C(=O)NCc2ccc3c(c2)OCO3)c1	5	-1	-1	-2	-6	-2
COc1ccc(CCNC(=O)CCn2c(=O)[nH]c3cc(OC)c(OC)cc3c2=O)cc1OC	-1	40*	0	-3	-1	-1
O=C(COC(=O)c1cccc(OC(F)F)c1)NC1CCCC1	-9	42*	-1	0	-5	x
Cc1cccc(N2C(=O)C(O)=C(C(=O)c3cccs3)C2c2ccc(C(C)C)cc2)n1 (centres undefined)	-2	-4	2	-4	2	-1
CN(C(=O)c1cccc(C(F)(F)F)c1)C1CCCc2ccccc21 (centres undefined)	-9	52*	-1	0	-2	-1
O=C(c1coc(=O)c(Br)c1)N1CCC(C(O)(c2ccccc2)c2ccccc2)CC1	-3	-11	0	4	0	0
COCCOc1ccc(C(F)(F)F)cc1N	-7	x	-1	0	0	0
Cn1c(CN2CCCC2)nc2cc(NC(=O)COc3ccc(Cl)cc3)ccc21	-5	-1	0	12	-11	-3
CCOc1cc(-c2nc(C)c(C(C)=O)n2O)ccc1OCC(=O)Nc1ccccc1	-10	38*	-2	7	-1	-1
CCN(CC)c1ccc2cc(C=O)c(=O)oc2c1	-425	-1	-5	425*	-176	-3
Cc1ccc(C(=O)CCC(=O)N2CCN(c3ccc(F)cc3)CC2)cc1	-12	-1	-4	3	-2	-1
COc1cc2cccc(OC)c(=O)c2c(O)c1OC	-1	-3	-2	-5	-4	-2
CN1C=CC2=C(C#N)C(N)C(C#N)(C#N)C(c3ccccc3)C2C1 (centres undefined)	-36	-1	41	40*	10	-1
Cc1ccnc(NC(c2cccnc2)c2ccc3cccnc3c2O)c1 (centres undefined)	-5	-1	0	5	-22	-3
CCOC(=O)C(=COC(=O)c1ccccc1)NC(=O)Cc1ccccc1	0	-1	3	6	3	0
Cn1nnnc1SCc1cccc2ccccc12	0	34*	-3	0	-2	x
Cc1c(O)c2c3c(cccc3c1O)C(=O)N(c1ccccc1)C2=O	-31	-1	28	52*	4	-2
COC(=O)C1=COC(C)C2CN3CCc4c([nH]c5cc(OC)c(OC)cc45)C3CC12 (centres undefined)	-22	-1	33	30*	-2	2
O=C(NNS(=O)(=O)c1ccccc1[N+](=O)[O-])c1cccc(Cl)c1	-1	-6	1	-3	-1	-1
Cc1ccc(-c2nc3ccccc3c(=O)o2)cc1	3	48*	-3	-1	-1	35
CCN(CC)C(=O)c1ccc(/C=C/c2c[nH]c3ccccc23)[n+](C)c1	-143	-3	-43	140*	-181	-1
CCC(C)N1C(=O)/C(=C/c2c(NCCCOC(C)C)nc3c(C)cccn3c2=O)SC1=S (centres undefined)	-37	0	10	133*	-5	0
[O-][n+]1cccc2cccc(O)c21	2	49*	-3	6	2	0
O=C(CCCCCCCC(=O)N1CCCCCC1)N1CCCCCC1	3	x	0	2	-1	0
COC(=O)C(CCSC)NC(=O)C(NC(=O)C1CCC(C)CC1)C(C)C (centres undefined)	-8	x	-2	1	-2	-1
Cc1cc(NC(=O)CSc2nnc3ccccn23)no1	1	78*	-1	-1	-5	-1
CN(CC(=O)Nc1ccc(Cl)c(C(F)(F)F)c1)C(=O)C1CSC2(C)CCC(=O)N12 (centres undefined)	5	-4	0	2	3	-2
